Experiment [1] addresses Baculoviral IAP repeat-containing protein 2/Tyrosine-protein kinase ABL1/Breakpoint cluster region protein (Homo sapiens) (UniProt P00519+P11274+Q13490). Put plainly: Induction of cIAP1-mediated BCR-ABL degradation in human K562 cells at 100 nM after 6 hrs by Western blot analysis relative to beta-actin. The format is cell-based. The gist of the method: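 K562 cells were treated for 6 h with test agent at graded concentrations, or with IAP ligand 4 at 10 μM as competitor. BCR-ABL was then immunoblotted. BCR-ABL band intensity was normalized to β-actin and expressed relative to a vehicle control set at 100. Means ± standard deviation, n = 3.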

The target in experiment [2] is Tyrosine-protein kinase ABL1 (Homo sapiens, UniProt P00519). Nature of the experiment: Inhibition of recombinant human His-tagged full length ABL1 allosteric site expressed in baculovirus expression system by TR-FRET assay.
The target in experiment [3] is Baculoviral IAP repeat-containing protein 3 (Homo sapiens, UniProt Q13489). Nature of the experiment: Inhibition of recombinant human His-tagged cIAP2 (Gln238 to Ser349 residues) expressed in Escherichia coli by TR-FRET assay.
The target in experiment [4] is E3 ubiquitin-protein ligase XIAP (Homo sapiens, UniProt P98170). Nature of the experiment: Inhibition of recombinant human His-tagged XIAP (Asn252 to Thr356 residues) expressed in Escherichia coli by TR-FRET assay.
Experiment [5] concerns the target Baculoviral IAP repeat-containing protein 2 (Homo sapiens, UniProt Q13490). Put plainly: Inhibition of recombinant human His-tagged cIAP1 (Leu250 to Gly350 residues) expressed in Escherichia coli by TR-FRET assay.
The subject of a further experiment is MOLT-4. Nature of the experiment: Growth inhibition of human MOLT4 cells up to 1000 nM after 48 hrs by WST-8 assay. The format is functional, cell-based. The gist of the method:
(§1)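 Cells exposed for 48 h to a graded concentration series of compound. Growth was read per well and reported as mean ± standard deviation of triplicate (n = 3) determinations.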

The target of experiment [6] is T1, Bcr/Abl fusion protein (Homo sapiens) (UniProt P00519+P11274). Put plainly: Inhibition of BCR-ABL in human K562 cells assessed as reduction in STAT5 phosphorylation at 100 nM after 6 hrs by Western blot analysis. The format is cell-based. The essentials:
(§2)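 K562 cells were exposed to 100 nM compound for 6 h. Lysates were immunoblotted for phosphorylated STAT5 and phosphorylated CrkL, which are BCR-ABL substrates, alongside phosphorylated BCR-ABL.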

Experiment [7] relates to K562. Put plainly: Growth inhibition of human K562 cells at >= 100 nM after 48 hrs by WST-8 assay. Format: functional, cell-based. The essentials: as §1
For another experiment, the system named is Jurkat. Nature of the experiment: Growth inhibition of human Jurkat cells up to 1000 nM after 48 hrs by WST-8 assay. The format is functional, cell-based. The gist of the method: as §1
The subject of the next experiment is KCL-22. Put plainly: Growth inhibition of human KCL22 cells up to 1000 nM after 48 hrs by WST-8 assay. The format is functional, cell-based. The gist of the method: as §1
For experiment [8], the target named is T1, Bcr/Abl fusion protein (Homo sapiens). Put plainly: Inhibition of BCR-ABL in human K562 cells assessed as reduction in CrkL phosphorylation at 100 nM after 6 hrs by Western blot analysis. The format is cell-based. The gist of the method:
as §2

For experiment [9] the target is unchanged. Put plainly: Inhibition of BCR-ABL phosphorylation in human K562 cells at 100 nM after 6 hrs by Western blot analysis relative to beta-actin. Format: cell-based.
The test system of experiment [10] is K562. Nature of the experiment: Growth inhibition of human K562 cells up to 1000 nM after 48 hrs by WST-8 assay. The format is functional, cell-based. The essentials:
as §1

The source made the active and inactive calls. The rule behind the calls is not given here. A value given as a limit tells only on which side of the number the result lay.

T1 sequence (P00519 whole entry, looked up, the tested form may be a part): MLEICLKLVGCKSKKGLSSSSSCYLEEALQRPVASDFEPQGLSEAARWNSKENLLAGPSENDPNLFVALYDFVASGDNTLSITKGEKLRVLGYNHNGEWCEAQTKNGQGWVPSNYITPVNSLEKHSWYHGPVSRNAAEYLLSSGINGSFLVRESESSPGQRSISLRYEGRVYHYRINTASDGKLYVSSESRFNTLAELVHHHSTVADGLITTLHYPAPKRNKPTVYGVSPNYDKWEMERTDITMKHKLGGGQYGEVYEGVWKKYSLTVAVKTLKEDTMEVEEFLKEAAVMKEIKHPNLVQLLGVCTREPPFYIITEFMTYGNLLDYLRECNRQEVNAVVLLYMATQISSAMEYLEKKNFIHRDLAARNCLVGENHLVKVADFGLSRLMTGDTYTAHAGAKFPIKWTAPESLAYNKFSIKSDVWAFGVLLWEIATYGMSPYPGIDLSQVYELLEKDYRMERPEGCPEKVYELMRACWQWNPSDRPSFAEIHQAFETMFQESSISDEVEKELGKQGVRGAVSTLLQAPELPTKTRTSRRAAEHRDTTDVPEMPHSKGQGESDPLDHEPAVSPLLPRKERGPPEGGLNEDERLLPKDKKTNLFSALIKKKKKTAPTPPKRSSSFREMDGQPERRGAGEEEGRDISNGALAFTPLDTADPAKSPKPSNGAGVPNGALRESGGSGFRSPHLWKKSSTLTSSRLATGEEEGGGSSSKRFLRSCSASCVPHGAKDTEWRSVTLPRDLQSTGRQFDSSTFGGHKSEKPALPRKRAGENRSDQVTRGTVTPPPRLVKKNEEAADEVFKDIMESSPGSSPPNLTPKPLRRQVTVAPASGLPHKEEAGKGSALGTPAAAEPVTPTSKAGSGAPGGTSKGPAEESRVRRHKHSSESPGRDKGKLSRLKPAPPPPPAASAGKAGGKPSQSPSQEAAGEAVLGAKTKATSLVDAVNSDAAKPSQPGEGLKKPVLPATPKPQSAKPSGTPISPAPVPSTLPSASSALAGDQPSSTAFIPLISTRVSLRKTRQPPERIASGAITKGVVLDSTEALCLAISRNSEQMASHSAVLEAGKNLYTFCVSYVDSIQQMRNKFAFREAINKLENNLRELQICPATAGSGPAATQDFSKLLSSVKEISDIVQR
T1 sequence (P11274 whole entry, looked up, the tested form may be a part): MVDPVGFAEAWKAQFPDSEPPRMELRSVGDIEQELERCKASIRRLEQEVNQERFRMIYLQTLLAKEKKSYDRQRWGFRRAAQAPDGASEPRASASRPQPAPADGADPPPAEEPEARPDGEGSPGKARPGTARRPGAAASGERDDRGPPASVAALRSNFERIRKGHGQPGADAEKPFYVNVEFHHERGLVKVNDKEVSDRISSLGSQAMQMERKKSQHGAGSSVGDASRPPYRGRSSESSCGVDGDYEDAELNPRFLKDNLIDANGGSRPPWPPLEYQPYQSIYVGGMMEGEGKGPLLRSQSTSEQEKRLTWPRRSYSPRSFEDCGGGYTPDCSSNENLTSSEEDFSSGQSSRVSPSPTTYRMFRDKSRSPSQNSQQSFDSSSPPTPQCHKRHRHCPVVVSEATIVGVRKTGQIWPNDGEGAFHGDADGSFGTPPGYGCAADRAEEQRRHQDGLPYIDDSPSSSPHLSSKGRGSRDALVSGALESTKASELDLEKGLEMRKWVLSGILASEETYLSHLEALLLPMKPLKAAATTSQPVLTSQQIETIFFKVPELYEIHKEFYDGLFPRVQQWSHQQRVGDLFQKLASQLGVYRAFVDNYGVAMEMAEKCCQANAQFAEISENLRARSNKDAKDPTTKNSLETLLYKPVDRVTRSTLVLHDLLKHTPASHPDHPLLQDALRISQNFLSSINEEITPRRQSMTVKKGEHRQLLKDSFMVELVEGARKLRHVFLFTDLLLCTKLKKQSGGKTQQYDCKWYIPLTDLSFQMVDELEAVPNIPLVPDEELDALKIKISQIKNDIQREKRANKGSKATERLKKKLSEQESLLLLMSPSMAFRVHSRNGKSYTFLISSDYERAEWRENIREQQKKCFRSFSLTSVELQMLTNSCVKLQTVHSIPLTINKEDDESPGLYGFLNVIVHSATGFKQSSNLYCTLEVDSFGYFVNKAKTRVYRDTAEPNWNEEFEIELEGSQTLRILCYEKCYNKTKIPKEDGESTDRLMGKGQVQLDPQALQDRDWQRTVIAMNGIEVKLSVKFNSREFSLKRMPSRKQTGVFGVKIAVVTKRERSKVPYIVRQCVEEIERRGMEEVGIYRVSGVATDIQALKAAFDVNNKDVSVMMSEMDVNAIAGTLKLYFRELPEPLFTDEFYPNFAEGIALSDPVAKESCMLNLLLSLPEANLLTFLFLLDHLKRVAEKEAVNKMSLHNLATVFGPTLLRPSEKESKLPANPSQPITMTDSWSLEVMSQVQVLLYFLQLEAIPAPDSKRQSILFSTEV
Sequence of Tyrosine-protein kinase ABL1 (P00519 whole entry): as the sequence (P00519 whole entry, looked up, the tested form may be a part) above
Sequence of Baculoviral IAP repeat-containing protein 2 (Q13490 whole entry): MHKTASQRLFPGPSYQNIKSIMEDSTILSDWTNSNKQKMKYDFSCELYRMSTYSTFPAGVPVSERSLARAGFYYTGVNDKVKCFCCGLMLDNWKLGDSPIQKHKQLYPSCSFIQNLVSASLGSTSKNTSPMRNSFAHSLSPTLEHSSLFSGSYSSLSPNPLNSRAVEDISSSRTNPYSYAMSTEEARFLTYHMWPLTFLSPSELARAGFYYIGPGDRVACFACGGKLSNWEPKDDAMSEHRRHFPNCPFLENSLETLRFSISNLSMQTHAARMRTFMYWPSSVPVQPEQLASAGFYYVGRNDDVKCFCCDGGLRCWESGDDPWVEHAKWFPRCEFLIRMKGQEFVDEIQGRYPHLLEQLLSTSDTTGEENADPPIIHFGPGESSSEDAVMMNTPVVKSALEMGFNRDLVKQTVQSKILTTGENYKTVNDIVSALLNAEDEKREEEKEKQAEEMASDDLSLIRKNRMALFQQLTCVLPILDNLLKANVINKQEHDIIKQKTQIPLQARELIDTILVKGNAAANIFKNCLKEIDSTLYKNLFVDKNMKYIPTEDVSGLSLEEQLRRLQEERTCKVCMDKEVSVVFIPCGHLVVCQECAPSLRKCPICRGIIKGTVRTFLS
Sequence of Baculoviral IAP repeat-containing protein 2/Tyrosine-protein kinase ABL1/Breakpoint cluster region protein (Homo sapiens) (P00519 whole entry, looked up): as the sequence (P00519 whole entry, looked up, the tested form may be a part) above
Sequence of Baculoviral IAP repeat-containing protein 2/Tyrosine-protein kinase ABL1/Breakpoint cluster region protein (Homo sapiens) (P11274 whole entry, looked up): as the sequence (P11274 whole entry, looked up, the tested form may be a part) above
Sequence of Baculoviral IAP repeat-containing protein 2/Tyrosine-protein kinase ABL1/Breakpoint cluster region protein (Homo sapiens) (Q13490 whole entry, looked up): as the sequence (Q13490 whole entry) above
Sequence of E3 ubiquitin-protein ligase XIAP (P98170 whole entry): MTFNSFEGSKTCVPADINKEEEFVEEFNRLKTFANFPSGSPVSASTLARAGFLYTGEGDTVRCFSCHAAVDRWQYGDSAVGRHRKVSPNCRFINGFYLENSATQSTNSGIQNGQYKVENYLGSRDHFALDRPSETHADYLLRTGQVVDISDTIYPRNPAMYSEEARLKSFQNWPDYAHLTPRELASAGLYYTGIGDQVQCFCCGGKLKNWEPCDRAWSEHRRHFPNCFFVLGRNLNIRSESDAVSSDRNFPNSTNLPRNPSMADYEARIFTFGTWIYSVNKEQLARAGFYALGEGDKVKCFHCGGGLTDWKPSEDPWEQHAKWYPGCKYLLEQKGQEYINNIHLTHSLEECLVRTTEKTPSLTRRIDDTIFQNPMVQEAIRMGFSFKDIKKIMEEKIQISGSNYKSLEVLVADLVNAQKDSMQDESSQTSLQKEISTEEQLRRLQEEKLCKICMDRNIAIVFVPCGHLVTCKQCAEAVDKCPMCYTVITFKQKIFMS
Sequence of Baculoviral IAP repeat-containing protein 3 (Q13489 whole entry): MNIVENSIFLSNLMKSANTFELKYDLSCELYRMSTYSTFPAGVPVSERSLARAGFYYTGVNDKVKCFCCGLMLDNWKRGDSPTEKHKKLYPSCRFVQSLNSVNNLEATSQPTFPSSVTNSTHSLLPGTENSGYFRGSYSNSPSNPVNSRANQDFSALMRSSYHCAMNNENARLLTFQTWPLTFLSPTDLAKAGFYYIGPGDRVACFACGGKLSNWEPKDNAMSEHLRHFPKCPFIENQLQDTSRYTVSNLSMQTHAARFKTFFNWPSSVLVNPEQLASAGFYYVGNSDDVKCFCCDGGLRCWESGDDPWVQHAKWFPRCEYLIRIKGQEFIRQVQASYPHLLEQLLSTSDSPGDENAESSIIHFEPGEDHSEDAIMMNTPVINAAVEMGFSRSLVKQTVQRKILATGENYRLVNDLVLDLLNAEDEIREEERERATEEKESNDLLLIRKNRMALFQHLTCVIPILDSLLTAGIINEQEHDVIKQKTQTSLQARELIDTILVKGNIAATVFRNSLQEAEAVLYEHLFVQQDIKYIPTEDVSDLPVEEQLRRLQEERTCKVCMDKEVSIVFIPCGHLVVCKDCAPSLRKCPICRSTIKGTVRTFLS

In turn, `CN[C@@H](C)C(=O)N(C)[C@H](C(=O)N1CCC[C@H]1c1nc(C(=O)c2cccc(OCCOCCOCCNC(=O)C3CCN(c4ncc(C(=O)Nc5ccc(OC(F)(F)Cl)cc5)cc4-c4ccn[nH]4)C3)c2)cs1)C1CCCCC1` (stereo partly specified) came in with a fold change (FC) in [1] of 102. In addition, the IC50 in [2] was 340 nM; in [3], over 1000 nM; in [4] it was over 1000 nM; in experiment [5] it was over 1000 nM.

With `CN[C@@H](C)C(=O)N[C@H](C(=O)N1CCC[C@H]1c1nc(C(=O)c2cccc(OCCOCCOCCNC(=O)C3CCN(c4ncc(C(=O)Nc5ccc(OC(F)(F)Cl)cc5)cc4-c4ccn[nH]4)C3)c2)cs1)C1CCCCC1` (stereo partly specified), the “growth inhibition (GI)” value in the experiment on MOLT-4 and with Jurkat was “inactive” throughout. For the same compound, the inhibition result in experiment [6] and in [8] was “Active” each time. Besides, the figures for the IC50 in experiment [2] and in experiment [5] were 360 nM and 86 nM, respectively. Besides, the “growth inhibition (GI)” value in the experiment with K562 [7] and with KCL-22 was “Active” throughout.

In the case of `COC(=O)C1CCN(c2ncc(C(=O)Nc3ccc(OC(F)(F)Cl)cc3)cc2-c2ccn[nH]2)C1` (stereo unspecified), the inhibition entry in experiment [6] and in experiment [8] was “Active” throughout. Moreover, the fold change (FC) in experiment [9] was 92. The IC50 in experiment [2] turned out to be 35 nM.

For the compound `CN[C@@H](C)C(=O)N[C@H](C(=O)N1CCC[C@H]1c1nc(C(=O)c2cccc(OCCOCCOCCNC(=O)c3cccc(-c4cc(Nc5ccc(OC(F)(F)F)cc5)ncn4)c3)c2)cs1)C1CCCCC1`, the IC50 in [2] amounted to 2000 nM; in experiment [5], 220 nM.

Regarding `CN[C@@H](C)C(=O)N[C@H](C(=O)N1CCC[C@H]1c1nc(C(=O)c2cccc(OC)c2)cs1)C1CCCCC1`, the “growth inhibition (GI)” value in the experiment with K562 [10] is “inactive”. Besides, the IC50 in experiment [5] was determined as 4.8 nM.
